Results from ChEMBL document CHEMBL1153719, “Synthesis and biological evaluation of dehydroabietic acid derivatives” (Eur J Med Chem, 2010).
In brackets after ≈: the same amount, converted by molar mass. Activity calls are given as the source filed them. The rule behind the calls is not given here.

What was measured:
[1] = test system: Vero; assay: Cytotoxicity against african green monkey Vero cells after 48 hrs by MTT assay; format: cell-based; conditions: Chlorocebus sabaeus
Summary of the method: (§1)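 HeLa and Vero monolayers were trypsinized, washed and seeded per well (HeLa 1.5×10^4; Vero 1.25×10^4). After 24 h, diluted compounds were added with 0.05% DMSO and incubated 48 h at 37 °C in 5% CO2. Read-out was MTT. IC50 came from linear regression of dose-effect curves, at least four dilutions in quadruplicate, as mean ± S.E.M. Vincristine was the positive control.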

[2] = test system: Vero; assay: Selectivity index, ratio of IC50 for african green monkey Vero cells to IC50 for human Jurkat cells; format: functional
[3] = test system: HeLa; assay: Cytotoxicity against human HeLa cells after 48 hrs by MTT assay; format: functional, cell-based; summary of the method: as §1
[4] = test system: Candida tropicalis; assay: Antifungal activity against Candida tropicalis CECT 11901 at <100 ug/ml after 24 hrs by AFST-EUCAST method; format: functional, organism-based
Summary of the method: (§2)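 EUCAST broth microdilution for fermentative yeasts. Seven serial dilutions were tested in duplicate at final concentrations of 100 to 2 µg/mL, with 0.05% DMSO. Inoculum was 0.5–2.5×10^5 CFU/mL. […] Amphotericin B and itraconazole served as controls (0.031–16 µg/mL). Triplicates were run in three separate assays; results are given as range and geometric mean.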

[5] = test system: Pichia kudriavzevii; assay: Antifungal activity against Candida krusei ATCC 6258 at <100 ug/ml after 24 hrs by AFST-EUCAST method; format: functional, organism-based; summary of the method: as §2
[6] = test system: Vero; assay: Selectivity index, ratio of IC50 for african green monkey Vero cells to IC50 for human HeLa cells; format: functional
[7] = test system: Human alphaherpesvirus 1; assay: Antiviral activity against Human herpesvirus 1 infected in human HeLa cells assessed as maximal nontoxic dose caused highest viral reduction factor after 36 hrs by end point titration method; format: functional, organism-based
[8] = test system: Candida albicans; assay: Antifungal activity against Candida albicans ATCC 10231 at <100 ug/ml after 24 hrs by AFST-EUCAST method; format: functional, organism-based; summary of the method: as §2
[9] = test system: Candida parapsilosis; assay: Antifungal activity against Candida parapsilosis ATCC 22019 at <100 ug/ml after 24 hrs by AFST-EUCAST method; format: functional, organism-based; summary of the method: as §2
[10] = test system: Jurkat; assay: Cytotoxicity against human Jurkat cells after 48 hrs by MTT assay; format: functional, cell-based
Summary of the method: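 Suspension Jurkat cells were seeded at 3.00×10^4 per well. Diluted compounds were added directly, with 0.05% DMSO, and incubated 48 h at 37 °C. Read-out was MTT. IC50 came from linear regression of dose-effect curves, at least four dilutions in quadruplicate, as mean ± S.E.M. Vincristine was the positive control.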

[11] = test system: Human alphaherpesvirus 1; assay: Antiviral activity against Human herpesvirus 1 infected in human HeLa cells assessed as ratio of viral titer in absence of drug over viral titer in presence of drug after 36 hrs by end point titration method; format: functional, organism-based
[12] = Cytotoxicity against african green monkey Vero cells assessed as minimal toxic dosed detached 100% of the cell monolayer; conditions: chlorocebus sabaeus, read-out: CC100
[13] = test system: Aspergillus niger; assay: Antifungal activity against Aspergillus niger after 24 hrs by AFST-EUCAST method; format: functional
[14] = test system: Aspergillus fumigatus; assay: Antifungal activity against Aspergillus fumigatus after 24 hrs by AFST-EUCAST method; format: functional
[15] = test system: Human alphaherpesvirus 1; assay: Antiviral activity against Human herpesvirus 1 infected in african green monkey Vero cells assessed as maximal nontoxic dose caused highest viral reduction factor after 36 hrs by end point titration method; format: functional
Summary of the method: (§3)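 HSV-1 stock was grown in HeLa cells. Two-fold compound dilutions were premixed with one infectious dose of virus for 0.5 h at 37 °C, then added to confluent HeLa or Vero monolayers for 36 h at 37 °C in 5% CO2. End-point titration gave the reduction factor, virus titer without compound over titer with compound, at the maximal nontoxic dose. Acyclovir and heparin were the controls.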

[16] = test system: Human alphaherpesvirus 1; assay: Antiviral activity against Human herpesvirus 1 infected in african green monkey Vero cells assessed as ratio of viral titer in absence of drug over viral titer in presence of drug after 36 hrs by end point titration method; format: functional; summary of the method: as §3
[17] = test system: Aspergillus terreus; assay: Antifungal activity against Aspergillus terreus after 24 hrs by AFST-EUCAST method; format: functional
[18] = Solubility in DMSO; format: physicochemical
[19] = Cytotoxicity against human HeLa cells assessed as minimal toxic dosed detached 100% of the cell monolayer; conditions: read-out: CC50

Structure (SMILES) | IC50 [1] | Ratio IC50 [2] | IC50 [3] | Activity [4] | Activity [5] | Ratio IC50 [6] | Activity [7] | Activity [8] | Activity [9] | IC50 [10] | Activity [11] | MCC [12] | MIC [13] | MIC [14] | Activity [15] | Ratio [16] | MIC [17] | solubility [18] | MCC [19]
CC(C)c1ccc2c(c1)[C@H](O)C[C@H]1[C@](C)(C=O)CCC[C@]21C | 36 µg/mL (≈ 120 µM) | 3 | 23 µg/mL (≈ 76.6 µM) | inactive | inactive | 1.6 | inactive | inactive | inactive | 12 µg/mL (≈ 39.9 µM) | inactive | – | – | – | – | – | – | – | –
CC(C)c1ccc2c(c1)C(=O)C[C@H]1[C@](C)(CO)CCC[C@]21C | 27 µg/mL (≈ 89.9 µM) | 1.6 | 30 µg/mL (≈ 99.9 µM) | inactive | inactive | 0.9 | inactive | inactive | inactive | 17 µg/mL (≈ 56.6 µM) | inactive | 25 µg/mL | – | – | – | – | – | – | –
CC(C)c1ccc2c(c1)[C@H](O)C[C@H]1[C@](C)(CO)CCC[C@]21C | 30 µg/mL (≈ 99.2 µM) | 2.5 | 20 µg/mL (≈ 66.1 µM) | inactive | inactive | 1.5 | inactive | inactive | inactive | 12 µg/mL (≈ 39.7 µM) | inactive | 25 µg/mL | 63 µg/mL (≈ 208 µM) | 50 µg/mL (≈ 165 µM) | – | – | – | – | –
CC(C)C1=CC2=CC[C@@H]3[C@](C)(CCC[C@@]3(C)C(=O)O)[C@H]2CC1 | – | – | – | – | – | – | inactive | – | – | – | inactive | – | – | – | – | – | – | – | –
Nc1nc2c(ncn2COCCO)c(=O)[nH]1 [ACYCLOVIR] | – | – | – | – | – | – | – | – | – | – | – | > 600 µg/mL | – | – | 6 µg/mL | 1000 | – | – | –
CC(C)c1ccc2c(c1)CC[C@H]1[C@](C)(C(=O)O)CCC[C@]21C [DEHYDROABIETIC ACID] | 91 µg/mL (≈ 303 µM) | 3.2 | 101 µg/mL (≈ 336 µM) | – | inactive | 0.9 | inactive | inactive | inactive | 28 µg/mL (≈ 93.2 µM) | inactive | > 50 µg/mL | – | – | – | – | 39.7 µg/mL (≈ 132 µM) | – | –
CC(C)c1ccc2c(c1)CC[C@H]1[C@](C)(C=O)CCC[C@]21C [DEHYDROABIETINAL] | 32 µg/mL (≈ 113 µM) | 1.9 | 24 µg/mL (≈ 84.4 µM) | inactive | inactive | 1.3 | inactive | inactive | inactive | 17 µg/mL (≈ 59.8 µM) | inactive | 50 µg/mL | – | – | – | – | – | – | –
CC(=O)OC[C@]1(C)CCC[C@]2(C)c3ccc(C(C)C)cc3CC[C@@H]12 [DEHYDROABIETINOL ACETATE] | 95 µg/mL | 4.3 | 28 µg/mL | inactive | inactive | 3.4 | inactive | inactive | inactive | 22 µg/mL | inactive | > 50 µg/mL | – | – | 25 µg/mL | 10 | – | – | –
CC(C)c1ccc2c(c1)CC[C@H]1[C@](C)(COC(=O)c3ccccc3)CCC[C@]21C [DEHYDROABIETINOLBENZOATE] | ≥ 200 µg/mL | >3.5 | ≥ 200 µg/mL | – | inactive | – | inactive | inactive | inactive | 57 µg/mL (≈ 146 µM) | inactive | > 50 µg/mL | – | – | 50 µg/mL | 3.16 | – | – | –
CC(C)c1ccc2c(c1)CC[C@H]1[C@](C)(COC(=O)c3cccnc3)CCC[C@]21C [DEHYDROABIETINOLNICOTINATE] | – | – | – | – | – | – | – | – | – | – | – | – | – | – | – | – | – | Insoluble | –
COC(=O)[C@]1(C)CCC[C@@]2(C)[C@H]1CC=C1C=C(C(C)C)CC[C@@H]12 [METHYL ABIETATE] | – | – | – | – | – | – | Active | – | – | – | inactive | – | – | – | – | – | – | – | 11 µM
COC(=O)[C@]1(C)CCC[C@]2(C)c3ccc(C(C)C)cc3CC[C@@H]12 [METHYL DEHYDROABIETATE] | 36 µg/mL (≈ 114 µM) | 1.7 | 28 µg/mL (≈ 89 µM) | inactive | inactive | 1.3 | inactive | inactive | inactive | 21 µg/mL (≈ 66.8 µM) | inactive | > 50 µg/mL | – | – | – | – | – | – | –
CC(C)c1ccc2c(c1)CC[C@H]1[C@](C)(CO)CCC[C@]21C [POMIFERIN A] | 38 µg/mL (≈ 133 µM) | 3.9 | 13 µg/mL (≈ 45.4 µM) | inactive | inactive | 2.9 | inactive | inactive | inactive | 9.7 µg/mL (≈ 33.9 µM) | inactive | 50 µg/mL | – | – | – | – | – | – | –
